Results from ChEMBL document CHEMBL1138555, “N-acylated and N,N'-diacylated imidazolidine-2-thione derivatives and N,N'-diacylated tetrahydropyrimidine-2(1H)-thione analogues: synthesis and antiproliferative activity” (Eur J Med Chem, 2009).

Tests used:
Assay type in all cases: functional
A498 = assay: Growth inhibition of human A498 cells after 48 hrs by sulforhodamine B assay; details: A498, 48 h
Summary of the method: (§1)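 NCI screen panel. Five 10-fold concentrations from 10^-4 to 10^-8 M. Exposure for the last 48 h of a 72 h incubation. Growth estimated by sulforhodamine B protein assay. GI50 is the concentration giving 50% growth inhibition. Where that level was not reached or was exceeded, the value is given as above or below the highest or lowest concentration tested.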

RXF 393 = assay: Growth inhibition of human RXF393 cells after 48 hrs by sulforhodamine B assay; details: RXF 393, 48 h; summary of the method: as §1
NCI-H522 = assay: Growth inhibition of human NCI-H522 cells after 48 hrs by sulforhodamine B assay; details: NCI-H522, 48 h; summary of the method: as §1
SF-539 = assay: Growth inhibition of human SF539 cells after 48 hrs by sulforhodamine B assay; details: SF-539, 48 h; summary of the method: as §1
SK-MEL-28 = assay: Growth inhibition of human SK-MEL-28 cells after 48 hrs by sulforhodamine B assay; details: SK-MEL-28, 48 h; summary of the method: as §1
[1] = Growth inhibition of human […] cells after 48 hrs by sulforhodamine B assay; summary of the method: as §1
K562 = assay: Growth inhibition of human K562 cells after 48 hrs by sulforhodamine B assay; details: K562, 48 h; summary of the method: as §1
NCI/ADR-RES = assay: Growth inhibition of human NCI/ADR-RES cells after 48 hrs by sulforhodamine B assay; summary of the method: as §1
NCI-H226 = assay: Growth inhibition of human NCI-H226 cells after 48 hrs by sulforhodamine B assay; details: NCI-H226, 48 h; summary of the method: as §1
OVCAR-8 = assay: Growth inhibition of human OVCAR8 cells after 48 hrs by sulforhodamine B assay; details: OVCAR-8, 48 h; summary of the method: as §1
TK-10 = assay: Growth inhibition of human TK10 cells after 48 hrs by sulforhodamine B assay; details: TK-10, 48 h
Summary of the method: (§2)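 NCI in vitro panel screen. Compounds tested at five 10-fold dilutions, 10^-4 to 10^-8 M. Cells in 96-well plates were exposed for the last 48 h of a 72 h incubation. Viability/growth was read by sulforhodamine B protein assay. GI50 is the concentration giving 50% growth inhibition. Values beyond the tested range are reported as greater or less than the maximum or minimum concentration.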

DU-145 = assay: Growth inhibition of human DU145 cells after 48 hrs by sulforhodamine B assay; details: DU-145, 48 h; summary of the method: as §1
SF-295 = assay: Growth inhibition of human SF295 cells after 48 hrs by sulforhodamine B assay; details: SF-295, 48 h; summary of the method: as §1
HCC 2998 = assay: Growth inhibition of human HCC2998 cells after 48 hrs by sulforhodamine B assay; details: HCC 2998, 48 h; summary of the method: as §1
BT-549 = assay: Growth inhibition of human BT549 cells after 48 hrs by sulforhodamine B assay; details: BT-549, 48 h; summary of the method: as §1
A549 = assay: Growth inhibition of human A549 cells after 48 hrs by sulforhodamine B assay; details: A549, 48 h; summary of the method: as §1
786-0 = assay: Growth inhibition of human 786-0 cells after 48 hrs by sulforhodamine B assay; details: 786-0, 48 h; summary of the method: as §1
SK-MEL-2 = assay: Growth inhibition of human SK-MEL-2 cells after 48 hrs by sulforhodamine B assay; details: SK-MEL-2, 48 h; summary of the method: as §1
NCI-H23 = assay: Growth inhibition of human NCI-H23 cells after 48 hrs by sulforhodamine B assay; details: NCI-H23, 48 h; summary of the method: as §1
SR = assay: Growth inhibition of human SR cells after 48 hrs by sulforhodamine B assay; summary of the method: as §2
SK-MEL-5 = assay: Growth inhibition of human SK-MEL-5 cells after 48 hrs by sulforhodamine B assay; details: SK-MEL-5, 48 h; summary of the method: as §1

Structure (SMILES)	GI50 (A498)	GI50 (RXF 393)	GI50 (NCI-H522)	GI50 (SF-539)	GI50 (SK-MEL-28)	GI50 [1]	GI50 (K562)	GI50 (NCI/ADR-RES)	GI50 (NCI-H226)	GI50 (OVCAR-8)	GI50 (TK-10)	GI50 (DU-145)	GI50 (SF-295)	GI50 (HCC 2998)	GI50 (BT-549)	GI50 (A549)	GI50 (786-0)	GI50 (SK-MEL-2)	GI50 (NCI-H23)	GI50 (SR)	further results
O=C(c1ccc(Cl)cc1Cl)N1CCN(C(=O)c2ccc(Cl)cc2Cl)C1=S	16.1 µM	18.5 µM	18.2 µM	27.2 µM	18.4 µM	12.9 µM	31.4 µM	24.8 µM	40.9 µM	22.1 µM	36.3 µM	30.6 µM	22.9 µM	22 µM	21.1 µM	20.1 µM	18.6 µM	18.4 µM	19.8 µM	–	–
O=C(c1cc(Cl)cc(Cl)c1)N1CCN(C(=O)c2cc(Cl)cc(Cl)c2)C1=S	15.5 µM	12.7 µM	3.7 µM	12.8 µM	12.2 µM	1.5 µM	4.8 µM	31.7 µM	23.7 µM	15.3 µM	10.7 µM	10.5 µM	19.5 µM	16.7 µM	22.4 µM	18.4 µM	2.9 µM	16.1 µM	14.8 µM	3.3 µM	GI50 (SK-MEL-5): 16.1 µM
COc1cc(C(=O)N2CCN(C=O)C2=S)cc(OC)c1OC	20.5 µM	16.1 µM	5.8 µM	21.3 µM	29.5 µM	7.3 µM	30.8 µM	36.1 µM	35.9 µM	24 µM	17.1 µM	19.6 µM	29.3 µM	19.8 µM	25 µM	33.2 µM	12.7 µM	19.9 µM	25.9 µM	–	–
COc1cc(C(=O)N2CCN(C(=O)c3cc(OC)c(OC)c(OC)c3)C2=S)cc(OC)c1OC	17.7 µM	14.3 µM	3.7 µM	14.5 µM	17.2 µM	3.7 µM	24.9 µM	26.8 µM	19.5 µM	21.9 µM	17 µM	13.6 µM	19 µM	19 µM	17.4 µM	19.9 µM	11.4 µM	16.3 µM	18.7 µM	–	–
O=C(c1cccs1)N1CCN(C(=O)c2cccs2)C1=S	15.1 µM	2.9 µM	3.8 µM	1.8 µM	3.8 µM	1.2 µM	3.5 µM	19.1 µM	15.9 µM	5.3 µM	5.4 µM	3.3 µM	16.7 µM	8 µM	10 µM	4 µM	2.4 µM	12.6 µM	10.6 µM	3.4 µM	GI50 (SK-MEL-5): 4.6 µM
O=C(c1ccco1)N1CCN(C(=O)c2ccco2)C1=S	16.6 µM	3.6 µM	3.1 µM	3 µM	5.5 µM	2 µM	1 µM	15.6 µM	28.7 µM	8.8 µM	6.3 µM	2.7 µM	16.9 µM	12.4 µM	4.6 µM	9.8 µM	3.3 µM	14.2 µM	19.5 µM	1.8 µM	GI50 (SK-MEL-5): 10.1 µM
O=CN1CCN(C(=O)c2ccco2)C1=S	16.5 µM	3.3 µM	4 µM	2.5 µM	26.2 µM	1.8 µM	2.6 µM	24.5 µM	28.5 µM	16.8 µM	14.3 µM	2.5 µM	21.4 µM	13.4 µM	2.3 µM	12.5 µM	3.3 µM	16.5 µM	16.7 µM	2.1 µM	GI50 (SK-MEL-5): 12.7 µM
O=C(c1ccc(Cl)c(Cl)c1)N1CCN(C(=O)c2ccc(Cl)c(Cl)c2)C1=S	20.2 µM	17.8 µM	6.1 µM	15.1 µM	30.6 µM	1.8 µM	16.5 µM	34.4 µM	19 µM	19 µM	18.5 µM	14.7 µM	18.5 µM	19.9 µM	23.6 µM	27.8 µM	7.2 µM	18.4 µM	22 µM	–	–
